Test results published in ChEMBL document CHEMBL1139422, “Design, synthesis and biological evaluation of novel compounds with conjugated structure as anti-tumor agents” (Bioorg Med Chem, 2008).
Active and inactive are the calls of the source. The rule behind the calls is not given here.

Assays:
Zea mays = experiment: Selectivity for maize histone deacetylase 1A over maize histone deacetylase 1B
Histone deacetylase 4 = Histone deacetylase 4 (Homo sapiens, UniProt P56524); experiment: Inhibition of human recombinant HDAC4 using Fluor de Lys as substrate by fluorimetric assay
Procedure, shortened: (§1)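 Purified recombinant HDAC1 or HDAC4 was incubated with acetylated-lysine Fluor de Lys substrate, with or without inhibitor. Developer was then added to give the fluorophore, and fluorescence was read. IC50 values are means of at least three experiments. SI is IC50(HDAC1)/IC50(HDAC4).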

Histone deacetylase 1 = Histone deacetylase 1 (Homo sapiens, UniProt Q13547); experiment: Inhibition of human recombinant HDAC1 using Fluor de Lys as substrate by fluorimetric assay; procedure, shortened: as §1
Histone deacetylase = experiment: Inhibition of human recombinant HDAC by fluorimetric assay; assay type: protein assay
A549 = experiment: Antiproliferative activity against human A549 cells after 48 hrs by MTT assay; assay type: functional, cell-based; conditions: A549, 48 h
Procedure, shortened: (§2)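 Cells seeded at 4000/well; compounds (10 mg/mL DMSO stock, diluted in medium) added 24 h after seeding, in duplicate. Incubation 48 h at 37 °C, 5% CO2. MTT (20 µL of 5 mg/mL in PBS) then added for 4 h at 37 °C, and the signal read at 570 nm.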

PC-3 = experiment: Antiproliferative activity against human PC3 cells after 48 hrs by MTT assay; assay type: functional, cell-based; conditions: PC-3, 48 h; procedure, shortened: as §2
HepG2 = experiment: Antiproliferative activity against human HepG2 cells after 48 hrs by MTT assay; assay type: functional, cell-based; conditions: HepG2, 48 h; procedure, shortened: as §2
U-937 [1] = experiment: Induction of apoptosis in human U937 cells assessed as caspase 3 activation at 0.5 uM after 28 hrs by FACS analysis; assay type: functional, cell-based
Procedure, shortened: (§3)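 U937 cells were grown in supplemented RPMI at 200,000 cells/mL. Compounds in DMSO were given at 5 µM for 24 h or 30 h, or at 0.5 µM for 28 h. Apoptosis was analysed by FACS. Values are means of independent duplicates.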

U-937 [2] = experiment: Increase in granulocytic differentiation in human U937 cells assessed as CD11c expression at 0.5 uM after 28 hrs by FACS analysis; assay type: functional, cell-based
Procedure, shortened: (§4)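 U937 cells were grown in RPMI with 10% FCS, 10 mM Hepes and 2 mM glutamine at 200,000 cells/mL. Compounds in DMSO were given for 30 h (5 µM) or 28 h (0.5 µM). Cells were stained for surface antigen for 30 min at 4 °C in the dark, washed, and resuspended in PBS with propidium iodide. PI-positive cells were excluded from the FACS analysis. Values are means of independent quadruplicates.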

Homo sapiens = organism: Homo sapiens; experiment: Selectivity index, ratio of IC50 for human recombinant HDAC1 to IC50 for human recombinant HDAC4; procedure, shortened: as §1
Plasma [3] = experiment: Stability in rat plasma at 100 ug/ml; assay type: ADME, cell-free
Procedure, shortened: (§5)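 Compounds were dissolved in blank rat plasma (1 mg/mL stock) and serially diluted with plasma. Samples were incubated at 37 °C and sampled at several times. Proteins were precipitated with two volumes of acetonitrile and spun at 16,000 rpm for 5 min, and the supernatant was analysed by HPLC.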

U-937 [4] = experiment: Cell cycle arrest in human U937 cells assessed as accumulation at S phase at 5 uM after 24 hrs by flow cytometry; assay type: functional, cell-based
Procedure, shortened: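 U937 cells were grown in RPMI with 10% FCS, penicillin/streptomycin, amphotericin-B, 10 mM Hepes and 2 mM glutamine, and held at 200,000 cells/mL. Cells were treated 24 h with compounds in DMSO. 2.5×10^5 cells were resuspended in hypotonic buffer (0.1% Triton X-100, 0.1% sodium citrate, 50 µg/mL PI, RNase A) for 30 min in the dark, then analysed by flow cytometry. Values are means of independent duplicates.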

[5] = target: T1, Protein deacetylase HDAC6 (Homo sapiens) (UniProt Q9UBN7); experiment: Inhibition of HDAC6 in human U937 cells assessed as induction of alpha-tubulin acetylation after 24 hrs by Western blot analysis; assay type: cell-based; conditions: U-937
T1 sequence (whole entry): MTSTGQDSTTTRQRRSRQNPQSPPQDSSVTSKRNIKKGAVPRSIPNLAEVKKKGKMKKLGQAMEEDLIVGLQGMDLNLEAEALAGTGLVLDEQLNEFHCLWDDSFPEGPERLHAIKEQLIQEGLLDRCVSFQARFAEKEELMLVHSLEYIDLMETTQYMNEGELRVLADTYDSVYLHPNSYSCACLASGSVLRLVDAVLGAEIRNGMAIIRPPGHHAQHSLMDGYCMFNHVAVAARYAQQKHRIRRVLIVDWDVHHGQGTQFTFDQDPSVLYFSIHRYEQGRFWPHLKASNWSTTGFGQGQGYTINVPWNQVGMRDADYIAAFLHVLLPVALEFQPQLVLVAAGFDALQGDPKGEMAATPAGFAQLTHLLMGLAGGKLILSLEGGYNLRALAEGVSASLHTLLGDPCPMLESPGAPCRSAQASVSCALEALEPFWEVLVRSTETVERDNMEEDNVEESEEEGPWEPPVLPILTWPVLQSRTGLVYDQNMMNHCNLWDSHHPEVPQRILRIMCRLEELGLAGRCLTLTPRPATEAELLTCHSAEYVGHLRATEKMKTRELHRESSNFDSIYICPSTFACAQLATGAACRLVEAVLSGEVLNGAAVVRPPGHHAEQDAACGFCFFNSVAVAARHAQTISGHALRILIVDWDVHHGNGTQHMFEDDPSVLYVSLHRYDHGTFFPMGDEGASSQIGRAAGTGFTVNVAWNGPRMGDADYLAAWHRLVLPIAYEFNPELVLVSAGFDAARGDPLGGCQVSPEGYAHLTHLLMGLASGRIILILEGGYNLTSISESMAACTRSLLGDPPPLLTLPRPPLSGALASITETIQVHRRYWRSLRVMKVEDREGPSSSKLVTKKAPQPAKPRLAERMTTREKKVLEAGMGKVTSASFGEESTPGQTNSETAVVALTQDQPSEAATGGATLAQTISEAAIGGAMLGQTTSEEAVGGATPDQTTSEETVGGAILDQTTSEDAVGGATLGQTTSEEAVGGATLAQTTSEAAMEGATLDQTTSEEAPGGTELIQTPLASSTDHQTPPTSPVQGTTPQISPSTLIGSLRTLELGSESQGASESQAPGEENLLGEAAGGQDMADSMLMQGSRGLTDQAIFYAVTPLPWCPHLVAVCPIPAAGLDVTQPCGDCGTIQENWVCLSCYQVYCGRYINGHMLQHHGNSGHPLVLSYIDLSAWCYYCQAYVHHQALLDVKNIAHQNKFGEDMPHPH
Procedure, shortened: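 U937 cells were treated for 24 h. Total protein extract (50 µg) was run on a 10% polyacrylamide gel and blotted for acetylated α-tubulin (1:500), with total ERK as the loading control.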

U-937 [6] = experiment: Induction of p21waf1/CIP1 expression in human U937 cells after 24 hrs by Western blot analysis; assay type: functional, cell-based
Procedure, shortened: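 U937 cells were treated for 24 h. Total protein extracts (50 µg) were run on a 15% polyacrylamide gel and blotted for p21 (1:500), with tubulin as the loading control.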

HCT-116 = experiment: Antiproliferative activity against human HCT116 cells after 48 hrs by MTT assay; assay type: functional, cell-based; conditions: HCT-116, 48 h; procedure, shortened: as §2
Plasma [7] = experiment: Stability in rat plasma at 25 ug/ml; assay type: ADME, cell-free; procedure, shortened: as §5
U-937 [8] = experiment: Induction of monocytic differentiation in human U937 cells assessed as CD14 expression at 5 uM after 30 hrs by FACS analysis; assay type: functional, cell-based; procedure, shortened: as §4
U-937 [9] = experiment: Induction of apoptosis in human U937 cells assessed as caspase 3 activation at 5 uM after 30 hrs by FACS analysis; assay type: functional, cell-based; procedure, shortened: as §3
U-937 [10] = experiment: Increase in granulocytic differentiation in human U937 cells assessed as CD11c expression at 5 uM after 30 hrs by FACS analysis; assay type: functional, cell-based; procedure, shortened: as §4
[11] = Inhibition of HDAC

Histone deacetylase 4, sequence (P56524 whole entry): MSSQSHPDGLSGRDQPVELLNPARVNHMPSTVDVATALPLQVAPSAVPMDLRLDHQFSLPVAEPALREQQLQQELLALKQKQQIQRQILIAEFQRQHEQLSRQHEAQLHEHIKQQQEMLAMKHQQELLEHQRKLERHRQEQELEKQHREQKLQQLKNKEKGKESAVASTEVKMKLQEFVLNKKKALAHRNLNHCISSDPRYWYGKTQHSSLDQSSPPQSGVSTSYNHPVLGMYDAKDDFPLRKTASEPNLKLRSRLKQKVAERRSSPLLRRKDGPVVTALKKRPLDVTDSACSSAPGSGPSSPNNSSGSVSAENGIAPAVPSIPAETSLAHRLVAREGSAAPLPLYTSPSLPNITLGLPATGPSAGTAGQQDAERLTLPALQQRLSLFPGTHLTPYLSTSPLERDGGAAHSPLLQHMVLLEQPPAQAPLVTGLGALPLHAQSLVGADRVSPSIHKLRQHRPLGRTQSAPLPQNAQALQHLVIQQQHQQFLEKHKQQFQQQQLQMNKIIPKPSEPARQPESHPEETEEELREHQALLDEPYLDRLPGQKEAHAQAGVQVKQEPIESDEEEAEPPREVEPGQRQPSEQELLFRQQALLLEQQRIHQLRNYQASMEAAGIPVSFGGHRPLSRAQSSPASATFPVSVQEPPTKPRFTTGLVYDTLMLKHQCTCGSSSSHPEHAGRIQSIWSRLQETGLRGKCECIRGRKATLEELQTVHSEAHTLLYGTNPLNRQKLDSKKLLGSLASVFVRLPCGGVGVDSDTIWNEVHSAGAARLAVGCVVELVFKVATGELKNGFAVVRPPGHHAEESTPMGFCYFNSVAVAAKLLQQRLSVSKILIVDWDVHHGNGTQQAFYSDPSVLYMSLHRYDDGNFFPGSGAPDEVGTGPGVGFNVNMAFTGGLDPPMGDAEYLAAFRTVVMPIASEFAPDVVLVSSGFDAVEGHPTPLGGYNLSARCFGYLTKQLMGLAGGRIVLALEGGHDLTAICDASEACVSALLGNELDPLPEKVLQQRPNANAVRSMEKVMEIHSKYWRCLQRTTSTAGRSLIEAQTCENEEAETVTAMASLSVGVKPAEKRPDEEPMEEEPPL
Histone deacetylase 1, sequence (Q13547 whole entry): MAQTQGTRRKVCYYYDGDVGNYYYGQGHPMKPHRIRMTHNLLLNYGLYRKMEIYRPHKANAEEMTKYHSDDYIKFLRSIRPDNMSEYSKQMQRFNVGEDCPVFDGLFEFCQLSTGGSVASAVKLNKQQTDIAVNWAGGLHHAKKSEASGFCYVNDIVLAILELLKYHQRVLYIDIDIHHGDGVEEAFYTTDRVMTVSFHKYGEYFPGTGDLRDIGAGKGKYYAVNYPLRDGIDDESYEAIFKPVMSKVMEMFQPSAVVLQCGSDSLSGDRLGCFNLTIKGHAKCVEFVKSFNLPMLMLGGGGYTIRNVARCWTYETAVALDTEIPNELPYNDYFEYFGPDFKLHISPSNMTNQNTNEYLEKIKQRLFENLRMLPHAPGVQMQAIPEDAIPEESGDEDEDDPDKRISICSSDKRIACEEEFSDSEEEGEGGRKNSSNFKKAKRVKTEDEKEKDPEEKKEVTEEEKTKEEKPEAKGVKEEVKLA

Row | Selectivity ratio (Zea mays) | IC50 (Histone deacetylase 4) [µM] | IC50 (Histone deacetylase 1) [µM] | IC50 (Histone deacetylase) [µM] | IC50 (A549) [µM] | IC50 (PC-3) [µM] | IC50 (HepG2) [µM] | Ratio IC50 (Homo sapiens) | Stability (Plasma [3]) | Activity [5] | IC50 (HCT-116) [µM] | Stability (Plasma [7]) | IC50 [11] [µM] | SMILES | Activity (U-937 [1]) | Activity (U-937 [2]) | Activity (U-937 [4]) | Activity (U-937 [6]) | Activity (U-937 [8]) | Activity (U-937 [9]) | Activity (U-937 [10])
1 | 176 | – | – | – | – | – | – | – | – | – | – | – | – | Cn1cc(/C=C/C(=O)c2cccc(F)c2)cc1/C=C/C(=O)NO | – | – | – | – | – | – | –
2 | – | 10.2 | 13.4 | 1.89 | 50.3 | 1.2 | 30.9 | 1.3 | – | – | – | – | – | COc1cc(/C=C/c2ccc(C(=O)NO)o2)ccc1OCc1ccccc1 | Active | Active | – | – | – | – | –
3 | – | 47.2 | 49.1 | – | 32.5 | 40.4 | 12.8 | 1.04 | Stable | – | 2.49 | Stable | – | O=C(NO)c1ccc(/C=C/c2ccccc2)o1 | – | – | – | – | inactive | Active | Active

The remaining lines, values behind:

Row | SMILES | Selectivity ratio (Zea mays) | IC50 (Histone deacetylase 4) [µM] | IC50 (Histone deacetylase 1) [µM] | IC50 (Histone deacetylase) [µM] | IC50 (A549) [µM] | IC50 (PC-3) [µM] | IC50 (HepG2) [µM] | Ratio IC50 (Homo sapiens) | Stability (Plasma [3]) | Activity [5] | IC50 (HCT-116) [µM] | Stability (Plasma [7]) | IC50 [11] [µM] | Activity (U-937 [1]) | Activity (U-937 [2]) | Activity (U-937 [4]) | Activity (U-937 [6]) | Activity (U-937 [8]) | Activity (U-937 [9]) | Activity (U-937 [10])
4 | O=C(/C=C/c1ccc(/C=C/C(=O)c2ccccc2)o1)NO | – | 22.8 | 11.5 | – | 20.2 | 13.3 | 12.1 | 0.5 | Stable | Active | 2.89 | Stable | – | – | – | Active | Active | – | – | –
5 | O=C(/C=C/C=C/C=C/c1ccccc1)NO | – | – | – | – | – | – | – | – | – | – | – | – | 1.8 | – | – | – | – | – | – | –
